PP5 inh – inhibitors of human protein phosphatase 5 (PP5). P53041. purified PP5c, OMFP substrate fluorescence. inhibition, % at 6.7 µM. actives 0.18% (n = 320,000). AID 1987;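 active means inhibition above the campaign's mean inhibition across all tested compounds plus 3 SD, cut at about 9.5% in these data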;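 further: 0% = DMSO only and 100% = 100 µM cantharidin control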
ZTA DNA inh – ZTA (EBV) inhibition in EBNA-1 counter-screen; AID 2234; ZTA-DNA binding, fluorescence polarization; P03206; inhibition, % at 11 µM; actives 0.15% (n = 320,000); in the data active means inhibition above about 33%
PP1 counter – blocks human PP1-alpha phosphatase, a PP5 counter-screen | purified PP1alpha, OMFP fluorescence | inhibition, % at 6.7 µM | actives 0.9% (n = 320,000);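 active means inhibition above the mean inhibition of all tested compounds plus 3 SD, computed separately for each screening campaign, cut at about 15% in these data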
Target sequence (P62136 whole entry, looked up): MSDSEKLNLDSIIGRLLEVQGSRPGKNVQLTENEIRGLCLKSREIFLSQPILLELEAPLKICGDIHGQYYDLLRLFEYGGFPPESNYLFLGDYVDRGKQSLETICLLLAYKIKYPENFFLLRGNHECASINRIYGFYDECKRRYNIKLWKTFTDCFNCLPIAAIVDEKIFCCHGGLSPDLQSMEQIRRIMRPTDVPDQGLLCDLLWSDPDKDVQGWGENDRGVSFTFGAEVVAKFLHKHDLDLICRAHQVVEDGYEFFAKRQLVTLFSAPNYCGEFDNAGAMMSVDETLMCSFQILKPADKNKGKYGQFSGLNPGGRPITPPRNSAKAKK
EBNA-1 inhibitor – blocks EBNA-1 binding to DNA. EBNA-1 DNA binding, fluorescence polarization. inhibition, % at 14.8 µM. actives 0.34% (n = 300,000). AID 1950; in the data active means inhibition above about 28%
HCV core dimer – HCV core protein dimerization inhibition; TR-FRET GST/Flag-core106 dimerization, 1536-well; inhibition, % at 5 µM; actives 0.33% (n = 300,000);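 active means inhibition above the mean of all tested compounds plus 3 SD, set per screening campaign, cut at about 45% in these data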
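System: GST-tagged and Flag-tagged HCV core protein residues 1-106 / Input: core106 proteins, GST 13.5 nM and Flag 17 nM / Buffer or medium: KF-containing HEPES buffer, pH 7.45, DTT, CHAPS, BSA / Probe or stimulus: Eu-anti-GST and XL665-anti-Flag labelled anti-tag antibodies / Schedule: 4 h, 22.5 °C incubation / Technique: TR-FRET 671 and 617 nm emission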
An asterisk follows results filed as active; nt = no result shown. Shown are actives, neighbours in structure and some others; about 1.7% of the full set was active somewhere.

SMILES	PP5 inh	ZTA DNA inh	PP1 counter	EBNA-1 inhibitor	HCV core dimer
Cc1c2cc(O)c(=O)cc-2oc2cc(O)c(O)cc12	-13	11	33*	3	-14
O=C(CSc1nnc(SCc2ccc(Cl)cc2)s1)N/N=C/c1ccc(Cl)cc1Cl	-3	-7	2	5	11
C=CCn1c(Cc2ccccc2)n[nH]c1=S	-1	-2	-6	3	2
c1cn(CCCNC2CCCCCCC2)cn1	3	-5	0	-5	0
CC(C)=CCc1cc(-c2oc3cc(O)cc(O)c3c(=O)c2O)ccc1O	4	-13	0	9	-1
CCOc1ccc(Nc2ccc(N3C(=O)CCC3=O)cc2[N+](=O)[O-])cc1	0	1	9	-7	-3
O=C(Nc1cc(C(F)(F)F)ccc1N1CCCC1)C1CCCO1 (stereo not given)	2	-5	1	nt	nt
O=C(COC(=O)CNS(=O)(=O)c1ccc(F)c(F)c1F)Nc1ccc(OC(F)F)cc1	1	8	0	-3	-4
Cc1ccsc1/C=C1\Oc2cc(OCC(=O)c3ccccc3)ccc2C1=O	1	-13	16*	21	29
COc1ccc(-c2c(C)sc(NC(=O)c3ccnn3C)c2C#N)cc1	-3	15	7	0	71*
CCCCCN(C(=O)CCC(=O)OCCOc1ccc(OCC)cc1)c1c(N)n(CCCC)c(=O)[nH]c1=O	-1	-3	6	2	-1
O=C(CCN1C(=O)/C(=C/c2ccccc2Cl)SC1=S)Nc1cccnc1	5	-9	15*	-2	2
CN1CCc2c(sc3c2c(=O)n(-c2ccc(Cl)cc2)c2nncn32)C1	0	2	-1	12	-1
Cc1nc2sc(C(c3cccs3)N3CCC(C(N)=O)CC3)c(O)n2n1 (stereo not given)	3	1	2	-9	-9
O=C(Cc1cccc2ccccc12)N/N=C/c1ccc(O)c([N+](=O)[O-])c1	-1	-1	-3	10	-2
COc1ccc(-c2c(-c3cc(OC)cc(OC)c3)n(C)c3ccc(-c4ccc5[nH]ccc5c4)cc23)cc1	-1	18	-3	nt	nt
O=C(N/N=C/c1ccc(O)cc1O)c1ccc(CN2C(=O)c3cccc4cccc2c34)cc1	-2	-30	14	10	54*
COc1ccc(C(=O)NCc2nnc(SC)n2Cc2ccccc2)cc1	-2	-4	-5	-5	3
COc1ccc(CN(C(=O)Cc2c[nH]c3ccccc23)C(C(=O)NC2CCCCC2)c2ccc(C)o2)cc1 (stereo not given)	8	-13	17*	-8	10
Cc1ccc2nc(N3CCN(S(=O)(=O)c4ccc(C)c(Cl)c4)CC3)c(C#N)cc2c1	1	-8	-5	2	62*
COc1ccccc1-n1c(=O)c(C#N)c(-c2ccc([N+](=O)[O-])cc2)c2cc(C(=O)c3cc(F)ccc3O)cnc21	5	-5	0	-20	49*
COc1ccc(/C=C/C(=O)NC(=S)NNC(=O)Cc2cccs2)cc1	0	9	20*	3	4
CC(Sc1nnc(NCc2ccccc2)s1)C(=O)Nc1ccc2c(c1)C(=O)c1ccccc1C2=O (stereo not given)	3	2	17*	-3	40
Cc1ccc(CN2CC(C(=O)Nc3nnc(SCc4c(Cl)cccc4Cl)s3)CC2=O)cc1 (stereo not given)	4	-13	16*	-3	27
O=C(O)c1ccccc1-c1ccccc1C(=O)Nc1ccc2c(c1)[nH]c(=O)c1ccccc12	2	3	15*	-5	10
Cc1ccc(NC(=O)Cn2c([N+](=O)[O-])cnc2C)cc1Cl	2	4	0	-4	-3

From PubChem BioAssay
